This is an account of results in PubChem BioAssay.

Unmarked numbers belong to inactive results. Inconclusive results are not listed. Active and inactive are the calls of the source.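 Rule for the calls, unless noted: active = cell viability at or below a set limit in both duplicate runs, the limit being the all-compound median minus 4 SD (cut at about 23% in these data, passing the limit was not always enough); inconclusive = no clear call, values can overlap the other calls; inactive = the rest.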

Test [1] in a line: S. cerevisiae growth inhibition in permissive medium (OD615), pilot counter-assay for S. cerevisiae lifespan shortening project, permissive growth control (AID 705;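 active = growth inhibition above 25% in both replicates, a cutoff set 3 SD above the mean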). The settings on record: OD615, 24 h, at 10 µM, active compounds read high. A digest of the protocol:
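System: S. cerevisiae with engineered DeaD lifespan system. Medium: SC raffinose/galactose permissive medium. Doses: single compound dose of 10 µM, 0.25% DMSO final. Schedule: 24 h exposure, 30 °C. Measured by: OD615 turbidity read. Read-out: growth inhibition.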

The nature of test [2]: S. cerevisiae growth inhibition in restrictive medium, OD615, pilot screen, restrictive growth control, yeast lifespan reduction project (AID 706;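 active = growth inhibition above a set limit, 3 SD over mean compound inhibition, in both replicates, cut at about 43% in these data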;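 note: modified DeaD lifespan yeast strain shifted to restrictive glucose medium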). The settings on record: OD615, 48 h, at 10 µM, active compounds read high. A digest of the protocol:
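Assay system – genetically modified Saccharomyces cerevisiae, DeaD replicative lifespan assay strain · Medium – CSMM-D glucose medium · Doses – 10 µM compound, 0.25% DMSO · Times – 4 h pre-incubation, 48 h exposure at 30 °C · Signal – optical density at 615 nm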

Test [3] is described as follows: doxorubicin toxicity protection in MRP-1 cells – H69AR cells, CellTiter-Glo, duplicate, MRP-1 activator project, pilot screen (AID 807;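 active = viability increase at or above a cutoff of the median across tested compounds plus 3 SD, cut at about 8.5% in these data, passing the limit was not always enough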;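 note: compound pretreatment 18-22 h then 72 h combined with doxorubicin; 0% = doxorubicin alone and 100% = vehicle without doxorubicin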). The settings on record: H69AR viability with doxorubicin, CellTiter-Glo luminescence; at 10 µM; active compounds read high. For orientation: ATP-based viability assays read luminescence as a measure of living cells.
The nature of test [4]: viability of HCT116 without oncogenic beta-catenin – human colon tumor cells, pilot screen (AID 823).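 Note: 0% = wells killed by 20 µM Hyamine and 100% = untreated DMSO cell wells.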 The following applies: HCT116 beta-catenin knockout viability, CellTiter-Glo, 60 h; at 10 µM; active compounds read low.
Test [5] in a line: viability of PTEN-null HCT116 cells – cell-based, HCT116 clonal line, CellTiter-Glo, pilot screen (AID 824;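 active = viability at or below 27.92% in each of two runs, the all-compound median minus 4 SD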;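 note: 0% = 20 µM Hyamine control and 100% = vehicle cell control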). The settings on record: HCT116 PTEN-deleted viability, 60 h, at 10 µM, active compounds read low.
A short description of test [6]: RAM pathway blockade in budding yeast – dse1pr::URA3 reporter, 5-FOA selection, pilot screen (AID 869;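 active = inhibition over a set limit, the all-compound mean plus 3 SD, in both replicate runs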;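 note: 0% = DMSO wells with no growth and 100% = 10 µM 1-NA-PP1 with full growth; RAM network block rescues cells from 5-FOA so hits raise OD615 growth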). The following applies: S. cerevisiae dse1pr::URA3 5-FOA growth, OD615, 2 d; at 10 µM; active compounds read high; strain carries analog-sensitive mutant Cbk1 kinase.
Test [7] can be described thus: RAM signaling pathway blockade in yeast – S. cerevisiae, Pdr1DBD-CYC8 efflux-inhibited sensitized strain, primary screen (AID 1298;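 active = RAM network inhibition above 8.4% in each of two replicates, 3 SD over the compound average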;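 note: 0% = DMSO untreated cells without growth and 100% = 10 µM 1-NA-PP1 full growth; higher means more yeast growth rescued from 5-FOA killing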). The settings on record: S. cerevisiae cbk1-as DSE1-URA3 strain, 5-FOA growth OD615, 2 d; at 50 µM; active compounds read high.

As a reminder, the viability is a read-out of living cells in per cent, often relative to untreated cells. A word on the inhibition: it is the relative decrease from the control value, in per cent. With `CCCCNC(=O)CS(=O)Cc1nc(-c2cccs2)oc1C` (stereo unspecified), the growth inhibition in test [1] is -3.47%; in test [2] it was 21.5%. Also, the viability increase in test [3] was -0.37%. Besides, the values for the viability in test [4] and in test [5] were 97.6% and 95.7%, respectively. For the same compound, the inhibition in test [6] was 1.57%. Besides, in test [7], the RAM network inhibition was 0.54%.

In the case of `CC1CC(C(O)c2ccccn2)C(=O)C(C(O)c2ccccn2)C1` (stereo unspecified), the figures for the growth inhibition in test [1] and in test [2] were 9.67% and -1.25%, respectively. Moreover, the viability increase in test [3] is -3.28%. Also, the viability in test [4] was 97.8%; in test [5], 90.3%. The inhibition in test [6] was 0.35%. The RAM network inhibition in test [7] is -0.58%.

With `CCOC(=O)N1CCC(NC(=O)c2ccc3snnc3c2)CC1`, the results for the growth inhibition in test [1] and in test [2] were -6.44% and -4.42%, respectively. In addition, the viability increase in test [3] was -3.44%. Moreover, the viability is 98.5% in test [4] and 89.7% in test [5]. Further, the inhibition in test [6] is 0.55%. Also, the RAM network inhibition in test [7] was 4.29%.

As for `Cc1ccc(O)c(-c2cc(C(F)(F)C(F)F)[nH]n2)c1`, the growth inhibition in test [1] was -5.95%; in test [2], -19.7%. Besides, in test [3], the viability increase was -4.24%. Moreover, the viability in test [4] was 97.1%; in test [5] it was 87.3%. In addition, in test [6], the inhibition is 0.725%. The RAM network inhibition in test [7] was 3.84%.

For the compound `COc1ccc(-n2nnnc2S(=O)(=O)CC(=O)N2CCCCC2)cc1`, the growth inhibition is -2.05% in test [1] and 6.43% in test [2]. In addition, the viability increase in test [3] was -9.59%. Also, the viability was 1.47% (active) in test [4] and 2.74% (active) in test [5]. For the same compound, the inhibition in test [6] was 0.75%. Moreover, the RAM network inhibition in test [7] is -0.17%.

`COc1ccc(-n2c(Cn3c(=O)sc4ccccc43)nnc2SCC(=O)N2CCCCC2)cc1`: the figures for the growth inhibition in test [1] and in test [2] were 3.02% and 19.9%, respectively. In test [3], the viability increase is -0.89%. In addition, the viability in test [4] was 99.6%; in test [5] it was 96.5%. For the same compound, the inhibition in test [6] was 0.19%. For the same compound, the RAM network inhibition in test [7] is 6.13%.

With `CC1CCCCN1Cc1nc2c(c(=O)n(C)c(=O)n2C)n1Cc1c(F)cccc1Cl` (stereo unspecified), the growth inhibition is 1.95% in test [1] and -6.45% in test [2]. Besides, the viability increase in test [3] was -3.05%. In addition, the viability in test [4] was 78.6%; in test [5] it was 79.2%. In test [6], the inhibition is 1.46%. In test [7], the RAM network inhibition is 0.66%.

For `Cc1ccc(S(=O)(=O)N2CCCC2C(=O)Nc2nc3ccccc3s2)cc1` (stereo unspecified), the growth inhibition was -4.55% in test [1] and -5.41% in test [2]. The viability increase in test [3] was -3.97%. In addition, the viability is 79.7% in test [4] and 80.7% in test [5]. The inhibition in test [6] was 2.12%. The RAM network inhibition in test [7] is 4.05%.

Turning to `Cc1ccc2c(c1)C(c1ccc(F)cc1)N(C(=O)C1CC1)CC(=O)N2` (stereo unspecified), the growth inhibition was -3.41% in test [1] and -4.04% in test [2]. Further, the viability increase in test [3] is -1.19%. The viability in test [4] is 83%; in test [5], 75.2%. For the same compound, in test [6], the inhibition is -0.015%. In test [7], the RAM network inhibition is 1.7%.

Take `O=C(Nc1cccc(F)c1)c1ccc(S(=O)(=O)N2CCOCC2)cc1`: the growth inhibition in test [1] was -17%; in test [2], -7.46%. Moreover, the viability increase in test [3] was -2.24%. The viability in test [4] is 98.3%; in test [5], 99.6%. Further, the inhibition in test [6] was 1.13%. Moreover, in test [7], the RAM network inhibition is -1.21%.

Turning to `Cc1ccc(S(=O)(=O)/N=C(\CN2CCCCC2)N2CCOCC2)cc1`, the growth inhibition in test [1] was -11.4%; in test [2], -13.2%. In test [3], the viability increase was -1.32%. The viability in test [4] is 101%; in test [5] it was 95%. The inhibition in test [6] is 0.44%. Also, the RAM network inhibition in test [7] is 4.62%.

In the case of `Clc1ccc(-c2nnn(Cc3nc4ccccc4s3)n2)cc1`, the growth inhibition was -2.44% in test [1] and -17.7% in test [2]. Also, in test [3], the viability increase is -2.27%. Besides, the values for the viability in test [4] and in test [5] were 92.6% and 96.6%, respectively. Also, the inhibition in test [6] was 0.615%. The RAM network inhibition in test [7] is 2.46%.

`Cc1cccc(NC(=O)C2C(C(=O)O)C3C=CC2C32CC2)c1C` (stereo unspecified): the growth inhibition in test [1] was -2.43%; in test [2], -9.19%. In addition, the viability increase in test [3] was -1.67%. For the same compound, the viability was 95.2% in test [4] and 93.5% in test [5]. Also, the inhibition in test [6] is 1.42%. Moreover, the RAM network inhibition in test [7] is -0.78%.

For the compound `Brc1cccc(-c2nc(-c3ccncc3)no2)c1`, the growth inhibition was -7.69% in test [1] and 7.9% in test [2]. For the same compound, the viability increase in test [3] is -3.4%. In addition, the viability in test [4] was 90.4%; in test [5], 80%. Also, the inhibition in test [6] was -0.445%. Further, the RAM network inhibition in test [7] was 3.3%.

Take `NC(=O)CN1CCN(C(=O)NC2CCCCC2)CC1`: the values for the growth inhibition in test [1] and in test [2] were -18.1% and -12.7%, respectively. The viability increase in test [3] is 0.06%. Further, the viability in test [4] is 96%; in test [5] it was 97.9%. In addition, the inhibition in test [6] is 2.7%. Further, the RAM network inhibition in test [7] was 2.11%.

Regarding `Cc1csc2nc(CNC(=O)C3CC=CCC3C(=O)O)cn12` (stereo unspecified), the growth inhibition in test [1] was -3.37%; in test [2] it was 16.7%. In addition, in test [3], the viability increase was -2.9%. Further, the viability in test [4] was 93.7%; in test [5], 94%. The inhibition in test [6] was 2.62%. For the same compound, the RAM network inhibition in test [7] was -0.42%.

`CC1CN(C(c2cccs2)c2sc3ncnn3c2O)CC(C)O1` (stereo unspecified): the figures for the growth inhibition in test [1] and in test [2] were -15% and -4.9%, respectively. Also, in test [3], the viability increase is 0.14%. For the same compound, the results for the viability in test [4] and in test [5] were 101% and 97.8%, respectively. Besides, the inhibition in test [6] is 2.26%. Also, the RAM network inhibition in test [7] was 4.47%.

On to `CCCCn1c(C(C)NC(=O)CCC)nc2ccccc21` (stereo unspecified), for which the growth inhibition in test [1] was -1.25%; in test [2], -0.375%. The viability increase in test [3] was 1.35%. In addition, the viability is 86.2% in test [4] and 91% in test [5]. Further, in test [6], the inhibition is 0.88%. The RAM network inhibition in test [7] is 7.23%.
